# Experimental data published in PubChem BioAssay.
# Values without a mark were called inactive. Results filed as inconclusive are left out. The source made the active and inactive calls.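 Rule for the calls, unless noted: active = viability at or below 27.92% in each of two runs, the all-compound median minus 4 SD; inconclusive = no clear call, values can overlap the other calls; inactive = the rest.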
# Tests used:
# [1] = S. cerevisiae growth inhibition in permissive medium (OD615), pilot counter-assay for S. cerevisiae lifespan shortening project, permissive growth control (AID 705;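 active = growth inhibition above 25% in both replicates, a cutoff set 3 SD above the mean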); settings: OD615, 24 h, at 10 µM, active compounds read high
# How it was run: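 System: Engineered DeaD yeast | Buffer or medium: SC raffinose/galactose permissive medium | Incubation: Cells pre-grown 4 h, then 24 h compound exposure, 30 °C humidified | Measured by: Absorbance (optical density) at 615 nm | Read-out: Reduction in yeast growth (OD615)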
# [2] = S. cerevisiae growth inhibition in restrictive medium, OD615, pilot screen, restrictive growth control, yeast lifespan reduction project (AID 706;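 active = growth inhibition above a set limit, 3 SD over mean compound inhibition, in both replicates, cut at about 43% in these data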;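 note: modified DeaD lifespan yeast strain shifted to restrictive glucose medium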); settings: OD615, 48 h, at 10 µM, active compounds read high
# How it was run: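 Material: modified S. cerevisiae; Medium: glucose-based CSMM-D restrictive medium; Compound dosing: one concentration, 10 µM final, 0.25% DMSO; Incubation: 48 h compound exposure at 30 °C; Measured by: OD615.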
# [3] = doxorubicin toxicity protection in MRP-1 cells – H69AR cells, CellTiter-Glo, duplicate, MRP-1 activator project, pilot screen (AID 807;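 active = viability increase at or above a cutoff of the median across tested compounds plus 3 SD, cut at about 8.5% in these data, passing the limit was not always enough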;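 note: compound pretreatment 18-22 h then 72 h combined with doxorubicin; 0% = doxorubicin alone and 100% = vehicle without doxorubicin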); settings: H69AR viability with doxorubicin, CellTiter-Glo luminescence; at 10 µM; active compounds read high
# [4] = viability of HCT116 without oncogenic beta-catenin – human colon tumor cells, pilot screen (AID 823;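 active = cell viability at or below a set limit in both duplicate runs, the limit being the all-compound median minus 4 SD, cut at about 23% in these data, passing the limit was not always enough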;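 note: 0% = wells killed by 20 µM Hyamine and 100% = untreated DMSO cell wells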); settings: HCT116 beta-catenin knockout viability, CellTiter-Glo, 60 h; at 10 µM; active compounds read low
# [5] = viability of PTEN-null HCT116 cells – cell-based, HCT116 clonal line, CellTiter-Glo, pilot screen (AID 824); settings: HCT116 PTEN-deleted viability, 60 h, at 10 µM, active compounds read low;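 note: 0% = 20 µM Hyamine control and 100% = vehicle cell control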
# [6] = RAM pathway blockade in budding yeast – dse1pr::URA3 reporter, 5-FOA selection, pilot screen (AID 869;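 active = inhibition over a set limit, the all-compound mean plus 3 SD, in both replicate runs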;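 note: 0% = DMSO wells with no growth and 100% = 10 µM 1-NA-PP1 with full growth; RAM network block rescues cells from 5-FOA so hits raise OD615 growth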); settings: S. cerevisiae dse1pr::URA3 5-FOA growth, OD615, 2 d; at 10 µM; active compounds read high; strain carries analog-sensitive mutant Cbk1 kinase
# [7] = RAM signaling pathway blockade in yeast – S. cerevisiae, Pdr1DBD-CYC8 efflux-inhibited sensitized strain, primary screen (AID 1298;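 active = RAM network inhibition above 8.4% in each of two replicates, 3 SD over the compound average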;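 note: 0% = DMSO untreated cells without growth and 100% = 10 µM 1-NA-PP1 full growth; higher means more yeast growth rescued from 5-FOA killing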); settings: S. cerevisiae cbk1-as DSE1-URA3 strain, 5-FOA growth OD615, 2 d; at 50 µM; active compounds read high
Compound,growth inhibition [1],growth inhibition [2],viability increase [3],viability [4],viability [5],inhibition [6],RAM network inhibition [7]
CC(C)(C)N1C(=O)c2ccc(C(=O)Nc3nccs3)cc2C1=O,-7.12%,-7.02%,-0.27%,106%,103%,0.64%,0.63%
COc1ccc(N(CC(=O)Nc2ccc3c(c2)OCCO3)S(=O)(=O)c2c(C)nn(C)c2C)cc1,-9.27%,-19.9%,-2.36%,99.4%,95.9%,0.73%,4.15%
CCCCCn1c(NCc2ccco2)nc2ccccc21,0.22%,1.09%,-5.56%,84.9%,72.9%,1.6%,1.9%
COc1ccc(C2C(C(=O)c3ccco3)=C(O)C(=O)N2Cc2cccnc2)cc1OC (stereo unspecified),-4.18%,6.84%,-3.78%,102%,98.7%,0.875%,0.66%
COc1cccc(C(=O)Nc2nnc(-c3cccs3)o2)c1,-16.4%,-17%,-4.26%,44.8%,56.3%,0.07%,0.16%
N#CCCN1CCN(C(CNS(=O)(=O)c2ccc(Cl)cc2)c2ccccc2)CC1 (stereo unspecified),-11.4%,-16.5%,-1.72%,95.3%,94.8%,1.9%,6.39%
O=C(NCCCn1ccnc1)c1cccc(S(=O)(=O)Nc2ccccc2F)c1,-13.9%,-26.1%,-0.61%,92.3%,92.8%,2.51%,5.99%
Cc1ccc(SCCNC(=O)C(CO)(CO)CO)cc1,2.57%,-1.61%,-0.51%,101%,98.7%,0.935%,0.52%
O=C(c1cnc2n(c1=O)CCS2)N1CCN(C(c2ccccc2)c2ccc(Cl)cc2)CC1 (stereo unspecified),-9.19%,-3.16%,-5.31%,79.1%,63.7%,1.31%,2.72%
CCCc1cc(C(=O)Nc2ccc(C)cc2)no1,-3.58%,-5.4%,-0.63%,101%,97.6%,1.32%,1.86%
COc1ccc(OC)c(CN2CCN(c3ccccc3OC)CC2)c1,-7.27%,-8.51%,-0.4%,61.2%,71.6%,1.86%,5.18%
CCOC(=O)N1CCC(NC(=O)CSCc2nc(-c3sccc3C)oc2C)CC1,-9.01%,-10.5%,-1.24%,90%,83.5%,1.34%,6.2%
CCOC(=O)Cc1csc(SCn2nnc3ccccc3c2=O)n1,-8.4%,-9.13%,0.7%,94.8%,94.8%,2.31%,1.31%
CCn1c(SCC(=O)N2CCCC2)nc2c(c1=O)SC(C)C2 (stereo unspecified),-17.4%,-27.5%,-4.48%,101%,95.6%,1.73%,3.14%
COC(=O)c1ccc2c(c1)N(Cc1cc(C)ccc1C)C(=O)c1ccccc1S2=O (stereo unspecified),-0.815%,-2.77%,-2.53%,96.8%,91.9%,0.92%,3.53%
COc1ccc(Nc2nc(N)nc(CN3CCc4ccccc4C3)n2)cc1,-5.29%,-14.9%,-5.38%,44.7%,48.4%,0.725%,4.84%
O=C(Cn1cnc2c(nnn2-c2cccc(Cl)c2)c1=O)N1CCOCC1,-0.49%,-4.46%,-0.35%,92.5%,96.4%,1.79%,1.56%

Compound,growth inhibition [1],growth inhibition [2],viability increase [3],viability [4],viability [5],inhibition [6],RAM network inhibition [7]
COc1ccc(Cn2c(=O)[nH]c3cc(C(=O)N4CCN(Cc5ccccc5)CC4)ccc3c2=O)cc1,1.4%,-4.04%,1.49%,36.3%,49.7%,0.835%,1.57%
Cc1ccccc1CN1CCNC(=O)C1CC(=O)O (stereo unspecified),-13.2%,-14.1%,-3.29%,105%,96.2%,2.04%,-0.64%
O=C(Cn1c(=O)n(-c2ccccc2)c(=O)n1CC(=O)N1CCCCC1)N1CCCCC1,-8.76%,-2.77%,-0.69%,107%,96.4%,0.495%,0.57%
CCOC(=O)c1c(C)n(C)c2ccc(OCC(O)CN3CCCCCC3)cc12 (stereo unspecified),-0.855%,-3.17%,-5.4%,61.5%,62.5%,0.77%,2.14%
Cc1ccc(S(=O)(=O)n2ccnc2)cc1C,-7.98%,-8.12%,-0.49%,96.1%,88.9%,1.86%,2.35%
COc1cc(OC)c(NC(=O)c2ccc(Br)o2)cc1Cl,-8.78%,7.46%,-7.05%,69.8%,70.6%,1.47%,10.5%
CCSC1=N/C(=C\c2ccc(C(=O)O)cc2)C(=O)S1,-3.9%,-3.52%,-2.03%,95.4%,100%,1.83%,8.27%
COC(=O)c1ccc(NC(=O)CSc2nnc(-c3ccncc3)n2N)cc1,-4.88%,-14.8%,-1.74%,95.7%,97.4%,0.805%,0.26%
CCOc1ccccc1C1N(c2ccc(OC)cc2)C(=O)C2CCCN21 (stereo unspecified),-3.72%,-10.4%,-0.9%,99.8%,101%,2.9%,-1.29%
Cc1cc(/C=N/n2cnnc2)c(C)n1-c1ccc(OCc2ccc(F)cc2)cc1,-2.2%,32.3%,-5.79%,10.2% (active),11.8% (active),1.71%,8.48%
O=C1c2ccccc2NC(c2ccccc2)N1c1ccc(O)cc1 (stereo unspecified),-0.23%,1.65%,-3.15%,87.1%,90.8%,1.19%,1.89%
O=C(O)[C@H](Cc1ccccc1)N1Cc2ccccc2C1=O,-4.39%,-15%,-2.35%,95.3%,97.4%,1.4%,1.15%
NC(=O)C1CCN(C(=O)C2CCN(S(=O)(=O)c3ccccc3)CC2)CC1,-2.18%,12.3%,-1.4%,102%,105%,1.06%,0.84%
COc1ccc(C(=O)NCCSCc2ccco2)cc1OC,-9.5%,5.73%,-4.86%,98.2%,95.6%,1%,5.47%
COCCCNC(=O)CS(=O)Cc1nc(-c2ccccc2C)oc1C (stereo unspecified),-4.76%,18%,-1.44%,97.9%,102%,0.445%,6.27%
CCOC(=O)CN1CC23C=CC(O2)C(C(=O)O)C3C1=O (stereo unspecified),2.83%,-3.85%,0.14%,103%,107%,0.73%,4%
